Measurements as given in ChEMBL document CHEMBL3102834, “Discovery of 5-substituted pyrrolo[2,3-d]pyrimidine antifolates as dual-acting inhibitors of glycinamide ribonucleotide formyltransferase and 5-aminoimidazole-4-carboxamide ribonucleotide formyltransferase in de novo purine nucleotide biosynthesis: implications of inhibiting …” (J Med Chem, 2013).
Calls of active or inactive are those of the source. The calls are words filed in the database; no cut-off is given here.

Legend:
KB [1] = experiment: Cell cycle arrest in human KB cells assessed as accumulation at G1/G0 phase at 1 uM after 96 hrs by propidium iodide staining-based flow cytometry (reference value: 67.4%); assay type: functional
R2 [2] = experiment: Cytotoxicity against chinese hamster R2 cells after 96 hrs by CellTitre-Blue fluorescence assay; conditions: Cricetulus griseus, R2, 96 h
KB [3] = experiment: Cell cycle arrest in human KB cells assessed as accumulation at S phase at 1 uM after 96 hrs by propidium iodide staining-based flow cytometry (reference value: 15.9%); assay type: functional
KB [4] = experiment: Cytotoxicity against human KB cells expressing human RFC/FRalpha/PCFT after 96 hrs by CellTitre-Blue fluorescence assay in presence of AICA; assay type: functional, cell-based
How it was run: (§1)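 KB cells were grown in FF-RPMI with DFBS and 2 nM LCV, exposed to antifolate (0–1 μM) for 96 h at 37 °C, and read by CellTiter-Blue fluorescence. IC50 was taken from dose–response curves relative to untreated cells. Protection arms added adenosine 60 μM, thymidine 10 μM, AICA 320 μM, or folic acid 200 nM. Means of 3–10 experiments.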

[5] = Cytotoxicity against chinese hamster PC43-10 cells expressing human RFC after 96 hrs by CellTitre-Blue fluorescence assay; assay type: functional, cell-based; conditions: Cricetulus griseus, PC43-10, 96 h
How it was run: (§2)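 CHO sublines were grown in FF-RPMI/DFBS; transfectants were maintained with G418. Cells were exposed to antifolate (0–1 μM) for 96 h at 37 °C with 2 nM LCV (RT16) or 25 nM LCV (R2/PCFT4). PC43-10 cells were grown in standard RPMI1640/DFBS instead. FRα specificity was tested by adding 200 nM folic acid. Viable cells were read by CellTiter-Blue fluorescence (ex 560/em 590), and IC50 was taken from dose–response curves; means of 3–10 experiments.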

KB [6] = experiment: Induction of apoptosis in human KB cells assessed as viable cells at 1 uM after 96 hrs by Annexin V-FITC/7-AAD staining-based flow cytometry (RVB = 89.6%); assay type: functional; conditions: read-out: Activity
KB [7] = experiment: Induction of apoptosis in human KB cells assessed as early apoptotic cells at 1 uM after 96 hrs by Annexin V-FITC/7-AAD staining-based flow cytometry (reference value: 0.485%); assay type: functional
KB [8] = experiment: Cell cycle arrest in human KB cells assessed as accumulation at G2/M phase at 1 uM after 96 hrs by propidium iodide staining-based flow cytometry (reference value: 13.2%); assay type: functional
[9] = Cytotoxicity against chinese hamster RT16 cells expressing human FRalpha after 96 hrs by CellTitre-Blue fluorescence assay in presence of folic acid; assay type: functional, cell-based; conditions: Cricetulus griseus, RT16, 96 h; how it was run: as §2
KB [10] = experiment: Cytotoxicity against human KB cells at 10 uM incubated for 48 hrs followed by compound washout measured after 10 days by colony forming assay; assay type: functional, cell-based
How it was run: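 About 500 KB cells were plated in FF-RPMI/DFBS with 2 nM LCV for 24 h. Drug (0–10 μM) was then added, and exposure is stated as 24 h in Methods and 48 h in the legend. Medium was replaced with drug-free FF-RPMI plus 2 nM LCV for 8–10 days. Colonies were fixed with 5% TCA, stained with 1% methylene blue in borate buffer pH 8.8, and counted; three experiments.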

[11] = Cytotoxicity against chinese hamster R2(VC) cells after 96 hrs by CellTitre-Blue fluorescence assay; assay type: functional, cell-based; conditions: Cricetulus griseus; how it was run: as §2
KB [12] = experiment: Induction of apoptosis in human KB cells assessed as necrotic cells at 1 uM after 96 hrs by Annexin V-FITC/7-AAD staining-based flow cytometry (RVB = 7.80%); assay type: functional
KB [13] = experiment: Cytotoxicity against human KB cells expressing human RFC/FRalpha/PCFT assessed as depletion of ATP pools at 1 uM after 24 hrs by ion-pair HPLC analysis; assay type: functional
How it was run: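 KB cells in FF-RPMI/10% DFBS with 2 mM glutamine and 2 nM LCV were exposed to 1 μM drug for 24 h. They were trypsinized and washed, and nucleotides were extracted. ATP was quantified by reversed-phase ion-pair HPLC on a C18 column. Results are means ± standard errors.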

R2 [14] = experiment: Cytotoxicity against chinese hamster R2 cells expressing human PCFT4 after 96 hrs by CellTitre-Blue fluorescence assay; assay type: functional, cell-based, Cricetulus griseus; conditions: R2, 96 h
[15] = target: Bifunctional purine biosynthesis protein ATIC (Homo sapiens) (UniProt P31939); experiment: Inhibition of AICARFTase in human KB cells assessed as accumulation of ZMP at 1 uM after 48 hrs by HPLC analysis; assay type: cell-based
How it was run: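 KB cells were treated with 1 μM drug for 48 h in FF-RPMI/10% DFBS with 2 nM LCV. Metabolites were extracted with 5% TCA and then ether. They were separated by SAX ion-exchange HPLC using an NH4H2PO4 gradient (5 mM pH 2.8 to 750 mM pH 3.9) over 25 min with detection at 280 nm. ZMP was quantified against a standard curve with an AraCMP internal control; three experiments.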

KB [16] = experiment: (§3) Inhibition of GARFTase in human KB cells assessed as incorporation of [14C]-glycine into [14C]-formyl GAR incubated 30 mins prior to [14C]-glycine addition measured after 16 hrs by radiometric assay in presence of azaserin; assay type: cell-based
How it was run: (§4)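 KB cells were preincubated 1 h in folate- and glutamine-free medium with 2 nM LCV and a range of drug concentrations. Azaserine (4 μM final) was added for 30 min, then 2 mM glutamine and [14C(U)]glycine (0.1 mCi/L) for 16 h at 37 °C. TCA extracts were ether-washed and run on AG1×8 anion exchange. [14C]formyl GAR was measured per mg protein, and IC50 was set against DMSO controls; three experiments.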

[17] = as §3; assay type: cell-based; how it was run: as §4
[18] = Cytotoxicity against chinese hamster RT16 cells expressing human FRalpha after 96 hrs by CellTitre-Blue fluorescence assay; assay type: functional, cell-based; conditions: Cricetulus griseus, RT16, 96 h; how it was run: as §2
KB [19] = experiment: Induction of apoptosis in human KB cells assessed as late apoptotic cells at 1 uM after 96 hrs by Annexin V-FITC/7-AAD staining-based flow cytometry (reference value: 2.09%); assay type: functional
KB [20] = experiment: Cell cycle arrest in human KB cells assessed as accumulation at sub-G1 phase at 1 uM after 96 hrs by propidium iodide staining-based flow cytometry (reference value: 3.5%); assay type: functional
KB [21] = experiment: Cytotoxicity against human KB cells expressing human RFC/FRalpha/PCFT after 96 hrs by CellTitre-Blue fluorescence assay in presence of thymidine; assay type: functional, cell-based; how it was run: as §1

Bifunctional purine biosynthesis protein ATIC (Homo sapiens), sequence (P31939 whole entry, looked up): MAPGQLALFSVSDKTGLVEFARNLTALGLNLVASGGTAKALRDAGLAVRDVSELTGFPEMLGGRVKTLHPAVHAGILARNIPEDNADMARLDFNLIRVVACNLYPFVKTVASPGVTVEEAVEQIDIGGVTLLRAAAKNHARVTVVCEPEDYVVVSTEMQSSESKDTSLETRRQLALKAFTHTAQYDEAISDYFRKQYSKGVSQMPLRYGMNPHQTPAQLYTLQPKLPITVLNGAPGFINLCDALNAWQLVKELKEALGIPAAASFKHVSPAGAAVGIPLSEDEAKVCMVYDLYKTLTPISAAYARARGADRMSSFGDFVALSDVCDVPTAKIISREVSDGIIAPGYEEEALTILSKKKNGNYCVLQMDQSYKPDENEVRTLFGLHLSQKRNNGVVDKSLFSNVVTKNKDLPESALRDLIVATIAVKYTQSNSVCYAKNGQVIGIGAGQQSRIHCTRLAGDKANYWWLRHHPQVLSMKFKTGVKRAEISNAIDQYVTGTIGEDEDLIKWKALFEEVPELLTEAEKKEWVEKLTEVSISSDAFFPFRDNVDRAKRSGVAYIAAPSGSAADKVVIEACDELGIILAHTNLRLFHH

inhibition [15]: Active | IC50 [17]: 29.7 nM
Compound: Nc1nc2[nH]cc(CCCCc3ccc(C(=O)N[C@@H](CCC(=O)O)C(=O)O)cc3)c2c(=O)[nH]1
Activity (KB [1]): 12.9% | IC50 (R2 [2]): > 1000 nM | Activity (KB [3]): 48.2% | Activity (KB [4]): Active | IC50 [5]: 56.6 nM | viability at 1 µM (KB [6]): 39% | Activity (KB [7]): 33.8% | Activity (KB [8]): 2.3% | IC50 [9]: > 1000 nM | Activity (KB [10]): Active | IC50 [11]: > 1000 nM | Activity (KB [12]): 0.456% | inhibition at 1 µM (KB [13]): > 90% | IC50 (R2 [14]): 840 nM | inhibition (KB [16]): Dose-dependent effect | IC50 [18]: 8.6 nM | Activity (KB [19]): 26.7% | Activity (KB [20]): 36.7% | Activity (KB [21]): Active
